We go through 76 molecules from ChEMBL document CHEMBL3751702, “Comprehensive Analysis of Structure-Activity Relationships of α-Ketoheterocycles as sn-1-Diacylglycerol Lipase α Inhibitors” (J Med Chem, 2015).

Some results are limits rather than exact numbers.

What is called IC50 is the concentration that inhibits the measured activity by half. Lower therefore signals greater potency. In general, pIC50 refers to the IC50 on a negative log10 scale, so that one unit is a factor of ten. A lower pIC50 goes with a high IC50.

The target of one assay is T1, Diacylglycerol lipase-alpha (Homo sapiens, UniProt Q9Y4D2).
T1 sequence (Q9Y4D2 whole entry): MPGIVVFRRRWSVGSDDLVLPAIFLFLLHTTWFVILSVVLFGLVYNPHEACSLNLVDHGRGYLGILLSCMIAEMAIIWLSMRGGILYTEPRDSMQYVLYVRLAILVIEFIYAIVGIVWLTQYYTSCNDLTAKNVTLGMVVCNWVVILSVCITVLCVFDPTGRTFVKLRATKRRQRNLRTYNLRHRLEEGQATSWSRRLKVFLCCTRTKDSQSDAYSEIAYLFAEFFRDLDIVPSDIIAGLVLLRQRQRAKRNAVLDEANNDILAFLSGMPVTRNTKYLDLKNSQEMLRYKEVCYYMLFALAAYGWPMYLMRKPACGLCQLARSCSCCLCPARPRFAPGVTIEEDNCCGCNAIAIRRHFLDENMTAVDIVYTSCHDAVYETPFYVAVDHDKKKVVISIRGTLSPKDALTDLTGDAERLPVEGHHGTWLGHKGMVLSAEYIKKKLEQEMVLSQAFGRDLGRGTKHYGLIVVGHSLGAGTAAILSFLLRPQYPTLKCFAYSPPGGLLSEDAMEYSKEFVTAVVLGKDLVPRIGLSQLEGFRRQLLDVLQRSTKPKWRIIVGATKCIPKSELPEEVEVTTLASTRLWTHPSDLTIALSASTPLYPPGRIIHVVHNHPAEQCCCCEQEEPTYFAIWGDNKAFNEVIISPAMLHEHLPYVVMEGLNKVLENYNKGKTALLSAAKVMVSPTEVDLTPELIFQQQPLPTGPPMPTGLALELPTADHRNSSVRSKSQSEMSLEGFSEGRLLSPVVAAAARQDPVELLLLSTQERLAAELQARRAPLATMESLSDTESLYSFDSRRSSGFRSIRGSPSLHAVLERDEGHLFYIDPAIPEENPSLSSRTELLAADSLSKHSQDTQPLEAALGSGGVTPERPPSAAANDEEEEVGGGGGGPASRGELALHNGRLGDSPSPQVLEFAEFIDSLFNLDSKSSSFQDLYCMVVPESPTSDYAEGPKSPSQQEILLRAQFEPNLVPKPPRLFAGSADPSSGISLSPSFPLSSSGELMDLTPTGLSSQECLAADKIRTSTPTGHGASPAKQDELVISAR
Kind of assay: Inhibition of full-length human DAGLalpha expressed in HEK293T cell membranes using para-nitrophenylbutyrate by colorimetric assay. Type of assay: cell-based, HEK-293T.
Details: not given
An outline of the steps:
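Membranes from HEK293T cells transiently transfected with full-length human DAGL-α (pcDNA3.1; PEI transfection, harvested at 72 h), diluted to 0.05 μg/μL final protein in 50 mM HEPES pH 7.2. Screen at 10 μM in duplicate; dose response by 10-fold serial dilution.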
`CN(C)C(=O)c1cnc(C(=O)CCCCCCc2ccccc2)o1` had a 50% inhibitory concentration (IC50) greater than 10 µM.
`CC(=O)c1cnc(C(=O)CCCCCCc2ccccc2)o1` had an IC50 greater than 10 µM.
Still for that read-out and setting: to `CNC(=O)c1cnc(C(=O)CCCCCCc2ccccc2)o1` belongs greater than 10 µM; to `CSc1cnc(C(=O)CCCCCCc2ccccc2)o1`, greater than 10 µM; to `O=C(CCCCCCc1ccccc1)c1ncco1`, greater than 10 µM.
On the same count and under the same terms, to `O=C(CCCCCCc1ccccc1)c1ncc(C(=O)C(F)(F)F)o1` belongs 1.82 µM; to `O=C(CCCCCCc1ccccc1)c1ncc(Cl)o1`, greater than 10 µM.
Still for that read-out and setting: then `O=Cc1cnc(C(=O)CCCCCCc2ccccc2)o1`, with greater than 10 µM; and `N#Cc1cnc(C(=O)CCCCCCc2ccccc2)o1`, with greater than 10 µM; and `COC(=O)c1cnc(C(=O)CCCCCCc2ccccc2)o1`, with greater than 10 µM.
Turning to `Cc1cnc(C(=O)CCCCCCc2ccccc2)o1`, the IC50 is greater than 10 µM.
Still for that read-out and setting: to `O=C(CCCCCc1ccccc1)c1nc2ccccc2o1` belongs 3.63 µM; to `CCCCC/C=C\C/C=C\C/C=C\C/C=C\CCCC(=O)c1nc2ncccc2o1`, 2.4 µM; to `O=C(CCCCCCc1ccccc1)c1ncc(Br)o1`, greater than 10 µM.
Same read-out and setting: then `O=C(CCCCCCc1ccccc1)c1ncc(C(F)(F)F)o1`, with greater than 10 µM; and `CS(=O)(=O)c1cnc(C(=O)CCCCCCc2ccccc2)o1`, with greater than 10 µM; and `O=C(CCCCCc1ccccc1)c1nc2ncccc2s1`, with greater than 10 µM.
Same read-out and setting: to `O=C(CCCCCc1ccccc1)c1nc2cccc(F)c2o1` belongs greater than 10 µM; to `CC(C)(C)C(=O)c1coc(C(=O)CCCCCCc2ccccc2)n1`, 0.479 µM; to `O=C(CCCCCc1ccccc1)c1nc2cc(F)ccc2o1`, 1.41 µM.
For the molecule `O=C(CCCCCc1ccccc1)c1nc2cccnc2o1`, the IC50 was 1.7 µM. This IC50 and that of the molecule before are within 1.5-fold of each other.
Take `O=C(CCCCCCc1ccccc1)c1nnc(-c2ccccc2)s1`: the IC50 is greater than 10 µM.
With `O=C(CCCCCc1ccccc1)c1nc2ccccc2[nH]1`, the IC50 is 12 µM.
The same measure, in the same setting: then `O=C(CCCCCc1ccccc1)c1nc2cnccc2o1`, with 0.204 µM.
For `CS(=O)(=O)c1coc(C(=O)CCCCCCc2ccccc2)n1`, the IC50 was 0.389 µM.
Still for that read-out and setting: then `O=C(CCCCCc1ccccc1)c1nc2ccc(F)cc2o1`, with 0.708 µM.
As to `O=C(CCCCCc1ccccc1)c1nc2ncccc2[nH]1`, half-maximal inhibition (IC50) required 1.23 µM. This IC50 lies about 1.7-fold higher than the previous one.
Molecule `O=C(CCCCCc1ccccc1)c1nc2cc([N+](=O)[O-])ccc2o1` had an IC50 of 0.891 µM.
Molecule `O=C(CCCCCc1ccccc1)c1nc2ccc([N+](=O)[O-])cc2o1` had a concentration for half-maximal inhibition (IC50) of 0.0871 µM.
Same read-out and setting: then `CCCCCCCC/C=C\CCCCCCCC(=O)c1nc2ccccc2[nH]1`, with 0.195 µM; and `O=C(CCCCCc1ccccc1)c1nc2c(F)cccc2o1`, with 0.117 µM; and `O=C(CCCCCc1ccccc1)c1nc2ccc(Br)cc2o1`, with 5.89 µM.
Molecule `O=C(CCCCCCc1ccccc1)c1nnc(-c2ccccc2)[nH]1` had an IC50 greater than 10 µM.
The same measure, in the same setting: then `O=C(CCCCCc1ccccc1)c1nc2ccccc2s1`, with greater than 10 µM.
Same read-out and setting: then `COc1cnc(C(=O)CCCCCCc2ccccc2)o1`, with greater than 10 µM; and `O=C(CCCCCc1ccccc1)c1nc2cccc(Br)c2o1`, with greater than 10 µM.
On the same count and under the same terms, to `O=C(CCCCCCc1ccccc1)c1nnc(-c2cccs2)s1` belongs greater than 10 µM; to `O=C(CCCCCCc1ccccc1)c1nc(Br)co1`, greater than 10 µM; to `O=C(CCCCCCc1ccccc1)c1ncno1`, greater than 10 µM.
The molecule `COC(=O)c1nnc(C(=O)CCCCCCc2ccccc2)s1` gave an IC50 greater than 10 µM.
The same measure, in the same setting: then `Cn1nnnc1C(=O)CCCCCCc1ccccc1`, with greater than 10 µM.
Consider `O=C(CCCCCCc1ccccc1)c1cccnn1`, for which the IC50 is greater than 10 µM.
Same read-out and setting: to `O=C(CCCCCCc1ccccc1)c1nnn[nH]1` belongs greater than 10 µM; to `O=C(CCCCCCc1ccccc1)c1nc(-c2ccccc2)co1`, 8.71 µM.
Same read-out and setting: then `CNC(=O)c1coc(C(=O)CCCCCCc2ccccc2)n1`, with greater than 10 µM; and `O=Cc1coc(C(=O)CCCCCCc2ccccc2)n1`, with 1.51 µM; and `CSc1coc(C(=O)CCCCCCc2ccccc2)n1`, with greater than 10 µM.
Same read-out and setting: then `O=C(CCCCCCc1ccccc1)c1nc(C(=O)C(F)(F)F)co1`, with 0.123 µM; and `COC(=O)c1coc(C(=O)CCCCCCc2ccccc2)n1`, with 0.631 µM; and `CC(=O)c1coc(C(=O)CCCCCCc2ccccc2)n1`, with 0.123 µM.
Regarding `O=C(CCCCCCc1ccccc1)c1nc(C(F)(F)F)co1`, the IC50 is 0.214 µM.
On the same count and under the same terms, to `O=C(CCCCCCc1ccccc1)c1nc(I)co1` belongs 2.34 µM; to `Cc1coc(C(=O)CCCCCCc2ccccc2)n1`, greater than 10 µM.
Consider `N#Cc1coc(C(=O)CCCCCCc2ccccc2)n1`, for which the IC50 is 0.575 µM.
Consider `O=C(CCCCCCc1ccccc1)c1nc(Cl)co1`, for which it took 2.4 µM to reach half-maximal inhibition (IC50).
Regarding `CN(C)C(=O)c1coc(C(=O)CCCCCCc2ccccc2)n1`, inhibition was half-maximal at 3.39 µM (IC50).
Regarding `Cn1nnc(C(=O)CCCCCCc2ccccc2)n1`, the IC50 is greater than 10 µM.
For the molecule `O=C(CCCCCCc1ccccc1)c1nnn(-c2ccccn2)n1`, the IC50 is greater than 10 µM.
Same read-out and setting: then `O=C(CCCCCCc1ccccc1)c1nnco1`, with 2.69 µM.
The molecule `O=C(CCCCCCc1ccccc1)c1ncc(-c2ccccn2)s1` had an IC50 greater than 10 µM.
The molecule `COC(=O)c1nnc(C(=O)CCCCCCc2ccccc2)[nH]1` had an IC50 greater than 10 µM.
The same measure, in the same setting: then `O=C(CCCCCCc1ccccc1)c1nnn(-c2ccco2)n1`, with greater than 10 µM.
On the same count and under the same terms, then `O=C(CCCCCCc1ccccc1)c1ncc(-c2ccco2)s1`, with greater than 10 µM; and `O=C(CCCCCCc1ccccc1)c1nnc(-c2ccco2)[nH]1`, with greater than 10 µM.
Take `O=C(CCCCCCc1ccccc1)c1nnc(-c2cccs2)[nH]1`: the IC50 is greater than 10 µM.
As for `O=C(CCCCCCc1ccccc1)c1ccc(-c2ccccn2)nn1`, the IC50 was greater than 10 µM.
`O=C(CCCCCCc1ccccc1)c1nncs1` had an IC50 greater than 10 µM.
Same read-out and setting: to `O=C(CCCCCCc1ccccc1)c1nnc(-c2ccccn2)s1` belongs greater than 10 µM; to `O=C(CCCCCCc1ccccc1)c1ccc(-c2cccs2)nn1`, greater than 10 µM; to `O=C(CCCCCCc1ccccc1)c1nnc[nH]1`, greater than 10 µM.
The same measure, in the same setting: then `O=C(CCCCCCc1ccccc1)c1ccc(-c2ccco2)nn1`, with greater than 10 µM; and `O=C(CCCCCCc1ccccc1)c1nnn(-c2cccs2)n1`, with greater than 10 µM.
The same measure, in the same setting: to `O=C(CCCCCCc1ccccc1)c1nnc(-c2ccccn2)[nH]1` belongs greater than 10 µM; to `O=C(CCCCCCc1ccccc1)c1ncc(-c2cccs2)s1`, greater than 10 µM; to `O=C(CCCCCCc1ccccc1)c1nnc(-c2ccco2)s1`, greater than 10 µM.
`COc1coc(C(=O)CCCCCCc2ccccc2)n1` had an IC50 greater than 10 µM.

Still in this assay, the particulars now being: hek-293t.
Molecule `O=C(CCCCCCc1ccccc1)c1nnn[nH]1` returned a pIC50 of less than 5.
